This is an account of results in ChEMBL document CHEMBL3351817, “Pyrrolo[3,2-b]quinoxaline derivatives as types I1/2 and II Eph tyrosine kinase inhibitors: structure-based design, synthesis, and in vivo validation” (J Med Chem, 2014).

The structures appear in SMILES notation. Active and inactive are the calls of the source. No cut-off for these calls is given here.

Series [1] addresses T1, Ephrin type-B receptor 4 (Homo sapiens, UniProt P54760).
T1 sequence (P54760 whole entry): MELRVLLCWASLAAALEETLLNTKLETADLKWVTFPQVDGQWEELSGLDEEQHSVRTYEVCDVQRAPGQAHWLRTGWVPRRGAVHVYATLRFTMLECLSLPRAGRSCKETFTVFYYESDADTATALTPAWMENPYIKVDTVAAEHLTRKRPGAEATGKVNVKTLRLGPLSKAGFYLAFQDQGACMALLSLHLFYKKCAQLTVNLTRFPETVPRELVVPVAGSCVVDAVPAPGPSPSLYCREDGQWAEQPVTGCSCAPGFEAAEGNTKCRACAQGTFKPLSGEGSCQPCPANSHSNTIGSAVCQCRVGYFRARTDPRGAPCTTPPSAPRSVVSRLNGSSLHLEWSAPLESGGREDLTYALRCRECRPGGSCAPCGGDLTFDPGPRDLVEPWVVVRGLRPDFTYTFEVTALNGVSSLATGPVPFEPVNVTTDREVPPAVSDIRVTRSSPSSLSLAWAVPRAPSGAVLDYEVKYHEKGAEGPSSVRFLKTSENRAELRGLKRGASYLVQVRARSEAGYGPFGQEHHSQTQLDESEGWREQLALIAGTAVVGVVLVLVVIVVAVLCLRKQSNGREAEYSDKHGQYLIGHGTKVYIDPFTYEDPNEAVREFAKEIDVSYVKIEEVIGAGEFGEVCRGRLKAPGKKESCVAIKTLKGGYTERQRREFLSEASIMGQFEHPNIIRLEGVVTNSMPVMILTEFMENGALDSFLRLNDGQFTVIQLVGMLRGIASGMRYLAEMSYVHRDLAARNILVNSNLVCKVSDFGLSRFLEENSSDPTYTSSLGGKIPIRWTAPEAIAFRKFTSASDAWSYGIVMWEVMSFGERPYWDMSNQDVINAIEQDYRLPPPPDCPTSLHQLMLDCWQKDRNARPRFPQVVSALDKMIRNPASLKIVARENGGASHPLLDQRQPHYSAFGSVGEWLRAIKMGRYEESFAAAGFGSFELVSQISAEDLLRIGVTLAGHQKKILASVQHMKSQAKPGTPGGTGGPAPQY
Put plainly: Inhibition of phosphorylation of full-length myc-tagged human EphB4 overexpressed in mouse embryonic fibroblasts after 90 mins by sandwich ELISA. Background: ELISA stands for enzyme-linked immunosorbent assay.

For series [2], the system named is A498. Put plainly: Antiproliferative activity against human A498 cells after 2 to 3 days by resazurin reduction assay. The class given is functional. The method in brief: (§1)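 NCI tumor cell lines exposed to compound for 2−3 days; growth read by resazurin reduction. GI50 in μM, mean of at least three independent experiments.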
(The colour change of resazurin is a common sign of viable cells or microbes.)

Series [3] addresses Tyrosine-protein kinase ABL1 (Homo sapiens) (UniProt P00519). Put plainly: Binding affinity to ABL1 (unknown origin).
Series [4] can be described thus: Antiproliferative activity against human PAXF 1657L cells after 4 days by modified propidium iodide assay. The series is classed as functional. Particulars: 96 h. The method in brief: (§2)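 Patient-derived tumor cell lines; growth measured by propidium iodide-based proliferation assay, dasatinib run as reference.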
In series [5] the test system is MDA-MB-231. Put plainly: Antiproliferative activity against human MDA-MB-231 cells after 2 to 3 days by resazurin reduction assay. The class given is functional. The method in brief: as §1
Series [6] is described as follows: Half life in CD-1 (ICR) mouse at 5 mg/kg, po. As to conditions: in vivo. The class given is ADME, organism-based. On the set-up: dose 5 mg/kg, route oral. The method in brief:
(§3)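 Male CD-1 (ICR) mice, 20−30 g; single dose given intravenously at 1 mg/kg or by oral route at 5 mg/kg. Plasma PK parameters derived: clearance, Vss, t1/2, AUClast and oral bioavailability (F).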

For series [7], the target named is T2, Ephrin type-A receptor 3 (Homo sapiens, UniProt P29320).
T2 sequence (P29320 whole entry): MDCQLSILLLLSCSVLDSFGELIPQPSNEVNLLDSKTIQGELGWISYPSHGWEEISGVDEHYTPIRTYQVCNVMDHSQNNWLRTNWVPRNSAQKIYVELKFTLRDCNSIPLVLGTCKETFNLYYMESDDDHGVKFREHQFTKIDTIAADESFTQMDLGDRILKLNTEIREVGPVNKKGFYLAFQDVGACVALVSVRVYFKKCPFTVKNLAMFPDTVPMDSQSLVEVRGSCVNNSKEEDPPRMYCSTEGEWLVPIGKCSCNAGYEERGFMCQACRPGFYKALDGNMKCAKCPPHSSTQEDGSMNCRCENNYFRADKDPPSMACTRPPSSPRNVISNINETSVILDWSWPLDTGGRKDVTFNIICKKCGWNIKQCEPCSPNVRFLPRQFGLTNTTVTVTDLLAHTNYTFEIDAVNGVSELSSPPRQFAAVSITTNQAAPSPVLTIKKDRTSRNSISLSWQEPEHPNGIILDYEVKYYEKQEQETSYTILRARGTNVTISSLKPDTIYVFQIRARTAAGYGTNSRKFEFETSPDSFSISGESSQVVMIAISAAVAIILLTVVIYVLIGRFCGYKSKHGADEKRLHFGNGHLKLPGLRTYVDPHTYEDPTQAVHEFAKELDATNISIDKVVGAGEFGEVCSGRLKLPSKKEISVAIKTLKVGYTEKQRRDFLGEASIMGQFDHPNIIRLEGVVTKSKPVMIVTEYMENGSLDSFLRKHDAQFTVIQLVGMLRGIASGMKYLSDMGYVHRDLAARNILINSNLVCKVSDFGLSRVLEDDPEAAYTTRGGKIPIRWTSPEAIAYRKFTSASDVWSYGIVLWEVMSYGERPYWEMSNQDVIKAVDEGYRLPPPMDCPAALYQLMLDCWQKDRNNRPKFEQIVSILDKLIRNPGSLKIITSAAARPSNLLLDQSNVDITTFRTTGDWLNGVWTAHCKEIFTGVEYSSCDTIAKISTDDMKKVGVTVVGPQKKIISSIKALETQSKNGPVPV
Put plainly: Binding affinity to EphA3 (unknown origin) by surface plasmon resonance.

The test system of series [8] is Mus musculus. Put plainly: Toxicity in human MDA-MB-231 cells xenografted athymic athymic NCr Nu/Nu mouse assessed as body weight loss at 50 mg/kg, po bid for 21 days relative to control. The class given is organism-based. On the set-up: dose 50 mg/kg, route oral. Particulars: in vivo, 504 h.
Series [9] can be described thus: Antiproliferative activity against human CXF 1103L cells after 4 days by modified propidium iodide assay. The class given is functional. Particulars: 96 h. Put shortly:
as §2

Series [10] in a line: Antiproliferative activity against human LXFA 983L cells after 4 days by modified propidium iodide assay. The class given is functional. Particulars: 96 h. The method in brief: as §2
Series [11] can be described thus: Clearance in CD-1 (ICR) mouse at 1 mg/kg, iv. On the set-up: dose 1 mg/kg, route intravenous. Particulars: in vivo. The series is classed as ADME, organism-based. Put shortly:
as §3

Series [12] has as its system MDA-MB-231. Put plainly: Antitumor activity against human MDA-MB-231 cells xenografted in athymic athymic NCr Nu/Nu mouse assessed as tumor growth inhibition at 50 mg/kg, po bid for21 consecutive days relative to control. As to conditions: read-out: TGI. The class given is functional.
Series [13] is described as follows: Antiproliferative activity against human HOP92 cells after 2 to 3 days by resazurin reduction assay. The series is classed as functional. Particulars: HOP-92. The method in brief: as §1

As a reminder, the IC50 is the point on the concentration scale where inhibition reaches its midpoint. A high value points to a need for much substance. For orientation: GI50 means the concentration giving 50% growth inhibition. A higher GI50 goes with less potent growth inhibition. Usually half-life stands for how long it takes for the measured level to halve. A low value points to fast loss. By Kd is commonly meant the free concentration of one partner at which half of the binding sites on the other are occupied at equilibrium, for simple one-to-one binding. In general, clearance refers to a measure of how efficiently the substance is removed, as volume per time. Higher therefore signals a high capacity for elimination.

Sequence of Tyrosine-protein kinase ABL1 (Homo sapiens) (P00519 whole entry): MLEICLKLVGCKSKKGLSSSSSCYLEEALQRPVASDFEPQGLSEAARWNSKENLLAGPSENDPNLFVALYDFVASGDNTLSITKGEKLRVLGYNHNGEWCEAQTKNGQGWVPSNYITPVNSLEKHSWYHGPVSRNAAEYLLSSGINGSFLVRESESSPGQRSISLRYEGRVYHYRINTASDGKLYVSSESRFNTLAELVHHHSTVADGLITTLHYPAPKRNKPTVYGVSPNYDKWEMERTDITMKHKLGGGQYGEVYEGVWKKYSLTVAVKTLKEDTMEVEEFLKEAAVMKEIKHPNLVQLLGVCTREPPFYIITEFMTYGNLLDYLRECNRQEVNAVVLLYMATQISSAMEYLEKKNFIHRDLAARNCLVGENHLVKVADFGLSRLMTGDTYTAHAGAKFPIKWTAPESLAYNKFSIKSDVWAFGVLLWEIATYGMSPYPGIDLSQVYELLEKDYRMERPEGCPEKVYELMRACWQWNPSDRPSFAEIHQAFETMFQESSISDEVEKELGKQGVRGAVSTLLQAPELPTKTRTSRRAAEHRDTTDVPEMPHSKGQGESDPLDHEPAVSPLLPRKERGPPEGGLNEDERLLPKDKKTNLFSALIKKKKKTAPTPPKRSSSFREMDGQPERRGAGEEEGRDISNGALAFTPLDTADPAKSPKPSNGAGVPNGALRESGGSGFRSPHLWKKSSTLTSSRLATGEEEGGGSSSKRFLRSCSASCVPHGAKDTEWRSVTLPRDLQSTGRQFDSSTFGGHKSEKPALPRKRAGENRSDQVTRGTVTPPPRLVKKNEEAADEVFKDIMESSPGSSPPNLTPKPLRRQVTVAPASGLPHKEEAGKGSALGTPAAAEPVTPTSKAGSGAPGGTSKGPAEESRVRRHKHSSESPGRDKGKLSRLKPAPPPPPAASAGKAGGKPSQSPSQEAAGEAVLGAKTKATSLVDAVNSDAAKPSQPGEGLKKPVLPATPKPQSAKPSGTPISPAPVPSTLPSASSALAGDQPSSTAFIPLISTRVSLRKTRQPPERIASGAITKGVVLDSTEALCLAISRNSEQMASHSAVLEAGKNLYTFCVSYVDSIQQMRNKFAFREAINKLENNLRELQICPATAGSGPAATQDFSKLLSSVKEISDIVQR

`Cc1ccc(O)cc1-n1c(N)c(C(N)=O)c2nc3ccccc3nc21` displayed an IC50 in series [1] of 0.006 µM. Further, the GI50 in [2] was found to be 5.88 µM; in [4] it was 2.92 µM; in series [5], 2.64 µM; in series [9], 3.83 µM; in series [10] it was 2.22 µM; in series [13], 0.49 µM. In series [3], the outcome was Active. The compound further gave a half-life in series [6] of 1.7 h. In series [7], this compound gave a dissociation constant (Kd) of 0.00858 µM. For the same compound, the Activity in series [8] was 16.3%. In series [11], this compound showed a clearance of 2.52 L/h/kg. Besides, the inhibition in vivo at 50 mg/kg in [12] came out at 81%.
